Measured values from article PMC6684861 (Traffic (Copenhagen, Denmark), 2018).
Primed or numbered codes have the meaning given here. No end group written: not given here. FITC′ = fluorescein isothiocyanate label

Key:
Impα = conditions: ref [24]; cited from earlier work
U2OS cells [1] = conditions: compared with pol λ in U2OS cells; ref [24]; cited from earlier work
ImpαΔIBB = ImpαΔIBB (Mus musculus, UniProt P52293); assay: X-ray crystallography of ImpαΔIBB-NLS peptide complexes; type: binding, murine; conditions: estimated from electron density
How it was run: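 ImpαΔIBB (15 mg/ml in 20 mM Tris pH 7.8, 125 mM NaCl, 5 mM DTT) was mixed with test NLS peptide at 1.25:1 molar excess. Crystals were grown by hanging-drop vapor diffusion. For two complexes the mother liquor was 0.7 or 0.8 M sodium citrate with 0.1 M HEPES pH 7.0. Rfree used 5% of reflections excluded from refinement. Geometry was checked with MolProbity.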

U2OS cells [2] = assay: Nuclear/cytosolic ratio of pol X-GFP adducts in transfected U2OS cells; type: cell-based, human; conditions: among the four mammalian enzymes, in the cell-types investigated
How it was run: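 U2OS cells in RPMI 1640 with 10% FBS (37 °C, 5% CO2) were seeded at 10,000 cells/chamber. They were transfected (Lipofectamine 2000, 1:4 DNA:reagent) with wild-type or NLS-mutant polymerase-GFP plasmids, then fixed at 24 h (3.7% formaldehyde), permeabilized and stained with CellMask and a nuclear stain. Confocal GFP intensity was measured in nuclear and cytoplasmic ROIs of ≥30 cells/construct. Ratios were averaged with ±2 SD outliers removed, then analysed by ANOVA/Tukey.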

occupancy of the minor binding pocket (ImpαΔIBB) | Substance | binding affinity of NLS for the minor binding pocket of Impα (Impα) | nuclear/cytosolic ratio of pol β (U2OS cells [1]) | extent of nuclear localization, in words (U2OS cells [2])
– | DNA polymerase β [pol β] | highly selective binding affinity for the minor binding pocket of Impα | ~ 3 | –
~ 70% | pol λ NLS: bipartite N-terminal NLS of pol λ (KAFPKRQKIHADASSKVLAKIPRREEGK-{FITC′}) | – | – | greatest extent of nuclear localization
